From ChEMBL document CHEMBL1221183, “Chemical modulation of receptor signaling inhibits regenerative angiogenesis in adult zebrafish” (Nat Chem Biol, 2006)
Values belong to the molecule of their own block, whether it stands above or below them. Calls of active or inactive are those of the source. The rule behind the calls is not given here.

Experiments:
[1] = biological target: Vascular endothelial growth factor receptor 2 (Danio rerio) (UniProt Q5GIT4); assay: Inhibition of VEGFR2-mediated regenerative angiogenesis in adult zebrafish tail fin proximal vessel at 500 nM treated for 3 days post 5 days of amputation period measured on day 5 by angiography
Sequence of Vascular endothelial growth factor receptor 2 (Danio rerio) (Q5GIT4 whole entry, the tested form may be a part): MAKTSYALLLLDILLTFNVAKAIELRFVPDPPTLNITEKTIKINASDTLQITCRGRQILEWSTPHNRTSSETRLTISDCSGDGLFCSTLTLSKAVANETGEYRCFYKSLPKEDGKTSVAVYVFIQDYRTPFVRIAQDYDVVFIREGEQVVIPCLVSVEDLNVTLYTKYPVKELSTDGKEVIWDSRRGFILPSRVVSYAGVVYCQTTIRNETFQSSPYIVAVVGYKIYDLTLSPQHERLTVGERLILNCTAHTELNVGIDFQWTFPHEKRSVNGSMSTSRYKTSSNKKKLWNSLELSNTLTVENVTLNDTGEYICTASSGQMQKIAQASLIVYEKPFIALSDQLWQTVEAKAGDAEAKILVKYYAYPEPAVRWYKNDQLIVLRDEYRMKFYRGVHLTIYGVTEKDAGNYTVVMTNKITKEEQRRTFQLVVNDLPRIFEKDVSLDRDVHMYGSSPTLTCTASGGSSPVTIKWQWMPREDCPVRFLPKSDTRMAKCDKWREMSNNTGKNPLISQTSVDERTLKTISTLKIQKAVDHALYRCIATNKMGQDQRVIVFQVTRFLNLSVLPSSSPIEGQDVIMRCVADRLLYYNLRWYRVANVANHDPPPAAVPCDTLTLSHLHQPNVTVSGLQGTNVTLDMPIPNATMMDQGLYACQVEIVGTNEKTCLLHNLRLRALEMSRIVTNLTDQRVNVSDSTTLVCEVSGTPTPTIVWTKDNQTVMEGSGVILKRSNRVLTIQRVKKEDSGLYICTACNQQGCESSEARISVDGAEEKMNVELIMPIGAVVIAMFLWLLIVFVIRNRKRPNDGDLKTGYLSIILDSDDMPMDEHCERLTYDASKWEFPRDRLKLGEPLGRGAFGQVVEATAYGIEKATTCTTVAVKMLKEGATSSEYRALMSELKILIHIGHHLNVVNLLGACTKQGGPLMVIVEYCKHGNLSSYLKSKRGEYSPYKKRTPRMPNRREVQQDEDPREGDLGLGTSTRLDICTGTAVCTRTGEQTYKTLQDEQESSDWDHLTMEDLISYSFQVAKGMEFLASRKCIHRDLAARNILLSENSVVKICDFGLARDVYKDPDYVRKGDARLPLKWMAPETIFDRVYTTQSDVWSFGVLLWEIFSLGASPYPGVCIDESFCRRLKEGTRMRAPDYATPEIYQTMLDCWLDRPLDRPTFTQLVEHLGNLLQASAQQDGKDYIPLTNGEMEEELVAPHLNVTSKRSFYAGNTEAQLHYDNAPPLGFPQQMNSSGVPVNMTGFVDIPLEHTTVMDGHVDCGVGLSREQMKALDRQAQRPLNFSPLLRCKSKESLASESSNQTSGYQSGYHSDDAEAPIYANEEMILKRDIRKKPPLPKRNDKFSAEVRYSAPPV
Method in brief: (§1)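 Amputated adult Tg(fli1:EGFP)y1 fins recovered at 31-33 °C in fish water or 500 nM inhibitor (final DMSO <0.1%); in washout runs the drug was removed at 3 dpa. The same fish were imaged over several days.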

[2] = biological target: Vascular endothelial growth factor receptor 2 (Danio rerio) (UniProt Q5GIT4); assay: Inhibition of VEGFR2-mediated regenerative angiogenesis in adult zebrafish tail fin assessed disruption of actin filament at 500 nM measured after 1 week or recovery post amputation by immunohistochemistry
[3] = species: Danio rerio; assay: Decrease in VEGFR2 gene expression in adult zebrafish tail fin at 500 nM after 3 days by real-time PCR analysis
[4] = species: Danio rerio; assay: Decrease in VEGFR2 gene expression in adult zebrafish tail fin at 500 nM treated for 3 days measured on day 5 following drug washout by real-time PCR analysis
[5] = biological target: Vascular endothelial growth factor receptor 2 (Danio rerio) (UniProt Q5GIT4); assay: Inhibition of VEGFR2-mediated regenerative angiogenesis in adult zebrafish tail fin distal vessel at 500 nM treated for 3 days post 5 days of amputation period measured on day 5 by angiography; method in brief: as §1
[6] = biological target: Vascular endothelial growth factor receptor 2 (Danio rerio) (UniProt Q5GIT4); assay: Complete inhibition of VEGFR2-mediated regenerative angiogenesis in adult zebrafish tail fin vessel at 500 nM after 3 days by microscopy
Method in brief: (§2)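 Adult fins cut at mid-fin level; fish kept in fish water with inhibitor (DMSO stock, final DMSO <0.1%) at 31-33 °C, up to six fish per liter, for 3 dpa. Tg(fli1:EGFP)y1 endothelial signal imaged by fluorescence microscopy, with perfusion shown by intracardiac angiography in the same fish.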

[7] = species: Danio rerio; assay: Decrease in VEGFR2 gene expression in adult zebrafish tail fin at 500 nM treated for 3 days measured on day 4 following drug washout by real-time PCR analysis
[8] = biological target: Vascular endothelial growth factor receptor 2 (Danio rerio) (UniProt Q5GIT4); assay: Inhibition of VEGFR2-mediated regenerative angiogenesis in adult zebrafish tail fin at 500 nM treated for 3 days measured after 4 days of drug washout by angiography; method in brief: as §1
[9] = biological target: Vascular endothelial growth factor receptor 2 (Danio rerio) (UniProt Q5GIT4); assay: Effect on VEGFR2-mediated bone tissue regeneration in adult zebrafish tail fin at 500 nM after 5 days by zns-5 staining-based immunohistochemistry
Method in brief: (§3)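 Fins fixed overnight at 4 °C in Dent's fixative, dehydrated in a methanol series, re-fixed in 4% paraformaldehyde for 2-24 h, then permeabilized in acetone at -20 °C for 20 min and blocked 1 h at 37 °C. Primary antibody zn-12, zns-5 or B-4 (smooth muscle actin) at 1:50-1:200 overnight at 4 °C; Cy2/Cy3 secondary at 1:200.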

[10] = biological target: Vascular endothelial growth factor receptor 2 (Danio rerio) (UniProt Q5GIT4); assay: Inhibition of VEGFR2-mediated regenerative angiogenesis in adult zebrafish tail fin assessed as decrease in tissue regeneration at 500 nM after 5 days by angiography; type: tissue-based; method in brief: as §1
[11] = biological target: Vascular endothelial growth factor receptor 2 (Danio rerio) (UniProt Q5GIT4); assay: Inhibition of VEGFR2-mediated regenerative angiogenesis in adult zebrafish tail fin distal vessel at 500 nM treated for 3 days post 5 days of amputation period measured on day 8 by angiography; method in brief: as §1
[12] = biological target: Vascular endothelial growth factor receptor 2 (Danio rerio) (UniProt Q5GIT4); assay: Inhibition of VEGFR2-mediated shh mRNA expression in adult zebrafish tail fin at 500 nM measured on day 2 post treatment by in-situ hybridization assay
[13] = biological target: Vascular endothelial growth factor receptor 2 (Danio rerio) (UniProt Q5GIT4); assay: Inhibition of VEGFR2-mediated regenerative angiogenesis in adult zebrafish tail fin vessel at 500 to 1000 nM after 3 days by microscopy
[14] = biological target: Vascular endothelial growth factor receptor 2 (Danio rerio) (UniProt Q5GIT4); assay: Inhibition of VEGFR2-mediated msxb mRNA expression in adult zebrafish tail fin at 500 nM measured on day 2 post treatment by in-situ hybridization assay
[15] = biological target: Vascular endothelial growth factor receptor 2 (Danio rerio) (UniProt Q5GIT4); assay: Effect on VEGFR2-mediated axonal outgrowth in adult zebrafish tail fin at 500 nM after 5 days by zn-12 staining-based immunohistochemistry; method in brief: as §3
[16] = biological target: Vascular endothelial growth factor receptor 2 (Danio rerio) (UniProt Q5GIT4); assay: Inhibition of VEGFR2-mediated VEGFA mRNA expression in adult zebrafish tail fin at 500 nM after 1.5 days by in-situ hybridization assay
[17] = species: Danio rerio; assay: Decrease in VEGFR2 gene expression in adult zebrafish tail fin at 500 nM up to 2 days by in-situ hybridization assay
[18] = biological target: Vascular endothelial growth factor receptor 2 (Danio rerio) (UniProt Q5GIT4); assay: Effect on VEGFR2-mediated VEGFA mRNA expression in adult zebrafish tail fin at 500 nM treated for 3 days measured on day 5 following drug washout by real-time PCR analysis
[19] = biological target: Vascular endothelial growth factor receptor 2 (Danio rerio) (UniProt Q5GIT4); assay: Inhibition of VEGFR2-mediated regenerative angiogenesis in adult zebrafish tail fin proximal vessel at 500 nM treated for 3 days post 5 days of amputation period measured on day 8 by angiography; method in brief: as §1
[20] = biological target: Vascular endothelial growth factor receptor 2 (Danio rerio) (UniProt Q5GIT4); assay: Partial inhibition of VEGFR2-mediated regenerative angiogenesis in adult zebrafish tail fin vessel at 100 nM after 3 days by microscopy; method in brief: as §2
[21] = biological target: Vascular endothelial growth factor receptor 2 (Danio rerio) (UniProt Q5GIT4); assay: Inhibition of VEGFR2-mediated regenerative angiogenesis in adult zebrafish tail fin vessel harboring hypomorphic mutation in grlm145 gene assessed as vascularization of newly generated tissues at 100 nM measured on day 3 post treatment by angiography; type: tissue-based; parameters: scale not given: the % may be the effect or the level left
Method in brief: (§4)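 Fins of wild-type or mutant adults cut at mid-fin level, then kept 3 dpa in fish water or 100 nM PTK787 at 31-33 °C. Perfusion shown by intracardiac injection of fluorescent lectin or 70-kDa dextran (5 mg ml-1 in Danieau's, pH 7.6). Tissue regrowth and vessel regeneration measured for each fish and given as percentage of vascularization; ANOVA with Tukey tests.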

[22] = species: Danio rerio; assay: Effect on ephrinB2a mRNA expression in adult zebrafish tail fin at 500 nM treated for 3 days measured on day 5 following drug washout by real-time PCR analysis
[23] = biological target: Vascular endothelial growth factor receptor 2 (Danio rerio) (UniProt Q5GIT4); assay: Inhibition of VEGFR2-mediated regenerative angiogenesis in clom39-positive heterozygous adult zebrafish tail fin vessel assessed as vascularization of newly generated tissues at 100 nM measured on day 3 post treatment by angiography; type: tissue-based; parameters: scale not given: the % may be the effect or the level left; method in brief: as §4
[24] = biological target: Vascular endothelial growth factor receptor 2 (Danio rerio) (UniProt Q5GIT4); assay: Inhibition of VEGFR2-mediated regenerative angiogenesis in adult zebrafish tail fin assessed as amount of tissue regeneration at 500 nM measured on day 7 post treatment by angiography; type: tissue-based; method in brief: as §1
[25] = biological target: Vascular endothelial growth factor receptor 2 (Danio rerio) (UniProt Q5GIT4); assay: Inhibition of VEGFR2-mediated regenerative angiogenesis in PLCgamma1y10 gene-deficient adult zebrafish tail fin vessel assessed as vascularization of newly generated tissues at 100 nM measured on day 3 post treatment by angiography; type: tissue-based; parameters: scale not given: the % may be the effect or the level left; method in brief: as §4
[26] = biological target: Vascular endothelial growth factor receptor 2 (Danio rerio) (UniProt Q5GIT4); assay: Inhibition of VEGFR2-mediated regenerative angiogenesis in wild type adult zebrafish tail fin vessel assessed as vascularization of newly generated tissues at 100 nM measured on day 3 post treatment by angiography; type: tissue-based; parameters: scale not given: the % may be the effect or the level left; method in brief: as §4
[27] = species: Danio rerio; assay: Effect on semaphorin3aa mRNA expression in adult zebrafish tail fin at 500 nM treated for 3 days measured on day 5 following drug washout by real-time PCR analysis
[28] = biological target: Vascular endothelial growth factor receptor 2 (Danio rerio) (UniProt Q5GIT4); assay: Inhibition of VEGFR2-mediated regenerative angiogenesis in adult zebrafish tail fin assessed disruption of actin filament at 500 nM after 14 days by immunohistochemistry
[29] = biological target: Vascular endothelial growth factor receptor 2 (Danio rerio) (UniProt Q5GIT4); assay: Inhibition of VEGFR2-mediated regenerative angiogenesis in adult zebrafish tail fin assessed as reduction of plexus formation at 500 nM treated for 3 days measured after 4 days of drug washout by angiography; method in brief: as §1
[30] = biological target: Vascular endothelial growth factor receptor 2 (Danio rerio) (UniProt Q5GIT4); assay: Inhibition of VEGFR2-mediated regenerative angiogenesis in adult zebrafish tail fin assessed as amount of tissue regeneration at 500 nM measured on day 14 post treatment by angiography; type: tissue-based; method in brief: as §1
[31] = species: Danio rerio; assay: Decrease in FGFR1 mRNA expression in adult zebrafish tail fin at 500 nM measured on day 2 post treatment by in-situ hybridization assay
[32] = biological target: Vascular endothelial growth factor receptor 2 (Danio rerio) (UniProt Q5GIT4); assay: Inhibition of VEGFR2-mediated regenerative angiogenesis in adult zebrafish tail fin vessel at 500 to 1000 nM after 3 days by microscopy; type: tissue-based
[33] = biological target: Vascular endothelial growth factor receptor 2 (Danio rerio) (UniProt Q5GIT4); assay: Inhibition of VEGFR2-mediated regenerative angiogenesis in adult zebrafish tail fin vessel at 100 to 500 nM after 3 days by microscopy; method in brief: as §2
[34] = biological target: Vascular endothelial growth factor receptor 2 (Danio rerio) (UniProt Q5GIT4); assay: Mild inhibition of VEGFR2-mediated regenerative angiogenesis in adult zebrafish tail fin vessel at 100 to 500 nM after 3 days by microscopy; method in brief: as §2

- inhibition [1]: inactive
- inhibition [2]: Active
- inhibition [5]: Active
- inhibition [6]: Active
- inhibition [8]: inactive
- Activity [9]: inactive
- inhibition [10]: Active
- inhibition [11]: Active
- inhibition [12]: inactive
- inhibition [13]: Active
- inhibition [14]: inactive
- Activity [15]: inactive
- inhibition [16]: inactive
- Activity [18]: inactive
- inhibition [19]: inactive
- inhibition [20]: Active
- Activity [21]: 30%
- Activity [23]: 50%
- regenerated tissue length [24]: 800 µm
- Activity [25]: 30%
- Activity [26]: 50%
- inhibition [28]: inactive
- inhibition [29]: Active
- regenerated tissue length [30]: 800 µm
SMILES: Clc1ccc(Nc2nnc(Cc3ccncc3)c3ccccc23)cc1
- inhibition [3]: Active
- inhibition [4]: inactive
- inhibition [7]: inactive
- inhibition [17]: Active
- Activity [22]: inactive
- Activity [27]: inactive
- inhibition [31]: inactive

- inhibition [32]: inactive
SMILES: Cc1cc(C)c(/C=C2\C(=O)Nc3ccccc32)[nH]1

- inhibition [33]: Active
SMILES: O=C(Nc1cccc(C(F)(F)F)c1)c1ccccc1NCc1ccncc1

- inhibition [34]: Active
- inhibition [13]: Active
SMILES: CCN(CC)CCNC(=O)c1c(C)[nH]c(/C=C2\C(=O)Nc3ccc(Cl)cc32)c1C
